Laboratory results taken from ChEMBL document CHEMBL1142832, “Potent 4-aminopiperidine based antimalarial agents” (Bioorg Med Chem Lett, 2005).

Columns and labels:
HFF = assay: Cytotoxicity of compound was determined in human foreskin fibroblast assay; format: functional
How it was run: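 Human foreskin fibroblasts were assayed in quadruplicate, and the average toxicity value is reported in nM.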

Plasmodium falciparum [1] = assay: Inhibition against multidrug-resistant Plasmodium falciparum infected erythrocytes; format: functional, organism-based
How it was run: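 Multidrug-resistant P. falciparum Dd2 was grown in human red blood cells and assayed at the late ring stage. Parasite growth was read as [3H]-hypoxanthine incorporation. Each compound was run in duplicate, and the mean IC50 (nM) is reported.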

Homo sapiens = organism: Homo sapiens; assay: Percent remaining of compound was determined in human S9 liver microsomes at 1 hr; conditions: Liver S9 fraction
Mus musculus = organism: Mus musculus; assay: Percent remaining of compound was determined in mouse S9 liver microsomes at 1 hr; conditions: Liver S9 fraction
Plasmodium falciparum [2] = assay: Inhibitory concentration against chloroquine-sensitive Plasmodium falciparum; format: functional, organism-based

Row | Structure (SMILES) | Cytotoxicity (HFF) | IC50 (Plasmodium falciparum [1]) | level, % of control (Homo sapiens) | level, % of control (Mus musculus) | IC50 (Plasmodium falciparum [2])
1 | CCN(CC)CCCNC1CCN(CCc2ccc(Cl)cc2)CC1 | 2700 nM | 850 nM | – | – | –
2 | CN(C)CCCNC1CCN(CC(c2ccccc2)c2ccccc2)CC1 | 1300 nM | 300 nM | – | – | –
3 | CCN(CCCNC1CCN(CC(c2ccccc2)c2ccccc2)CC1)CC(c1ccccc1)c1ccccc1 | 9900 nM | 900 nM | – | – | –
4 | CCN(CCCNC1CCN(CC(c2ccccc2)c2ccccc2)CC1)CCc1ccc(-c2ccccc2)cc1 | 7600 nM | 75 nM | 45% | 113% | –
5 | CCNCCCNC1CCN(CC(c2ccccc2)c2ccccc2)CC1 | 2600 nM | 2500 nM | – | – | –
6 | CCN(CC)CCCNC1CCN(CCc2ccc(-c3ccccc3)cc2)CC1 | 1200 nM | 400 nM | – | – | –
7 | CCN(CCCNC1CCN(CC(c2ccccc2)c2ccccc2)CC1)CCC1CCCCC1 | 2100 nM | 250 nM | – | – | –
8 | c1ccc(C(CN2CCC(NCCCN3CCCCC3)CC2)c2ccccc2)cc1 | 1200 nM | 200 nM | – | – | –
9 | CCN(CC)CCCNC1CCN(CC(c2ccccc2)c2ccccc2)CC1 | 9900 nM | 900 nM | – | – | 30 nM
10 | c1ccc(Oc2ccc(CNCCCNC3CCN(CC4CCCCC4)CC3)cc2)cc1 | – | – | – | – | 30 nM
11 | CCN(CC)CCCNC1CCN(CC2CCCCC2)CC1 | 6000 nM | 4300 nM | – | – | –
12 | c1ccc(C(CN2CCC(NCCCN3CCCC3)CC2)c2ccccc2)cc1 | 2500 nM | 200 nM | – | – | –
13 | CCN(CC)CCCNC1CCN(CCC2CCCCC2)CC1 | 2900 nM | 920 nM | – | – | –
14 | CCN(CCCNC1CCN(CC(c2ccccc2)c2ccccc2)CC1)CC1CCCCC1 | 2200 nM | 200 nM | – | – | –
15 | CCN(CCCNC1CCN(CC(c2ccccc2)c2ccccc2)CC1)CCc1ccc(Cl)cc1 | 2000 nM | 200 nM | – | – | –
